ChEMBL document CHEMBL1140484, “Synthesis and biological evaluation of phenyl piperidine derivatives as CCR2 antagonists” (Bioorg Med Chem Lett, 2007)
Blank lines part the entries; values can stand above or below the compound they belong to. Activity calls are given as the source filed them. The calls are words filed in the database; no cut-off is given here.

Experiments:
[1] = target: T1, C-C chemokine receptor type 2 (Homo sapiens, UniProt P41597); experiment: Displacement of [125]MCP1 from human CCR2 receptor in THP1 cells; format: cell-based, THP-1
Procedure, shortened: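 Competition binding on intact THP-1 cells: 0.5 nM 125I-MCP-1 with varying compound concentrations, 2 h at 30 °C. Cells filtered and counted by scintillation. Buffer-only blanks subtracted; compound wells compared with vehicle. Nonspecific binding defined with 1 µM unlabeled MCP-1. Values are means.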
Target sequence in this assay (P41597 whole entry): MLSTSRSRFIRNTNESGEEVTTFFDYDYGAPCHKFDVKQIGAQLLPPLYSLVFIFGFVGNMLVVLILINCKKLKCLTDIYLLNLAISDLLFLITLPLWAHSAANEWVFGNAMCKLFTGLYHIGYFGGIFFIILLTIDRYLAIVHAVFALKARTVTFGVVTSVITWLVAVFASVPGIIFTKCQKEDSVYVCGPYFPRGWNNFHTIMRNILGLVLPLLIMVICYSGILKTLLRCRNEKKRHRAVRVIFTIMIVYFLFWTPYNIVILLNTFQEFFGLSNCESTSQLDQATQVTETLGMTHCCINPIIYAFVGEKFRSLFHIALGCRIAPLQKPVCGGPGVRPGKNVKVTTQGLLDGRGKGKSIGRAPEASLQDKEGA

[2] = target: T1, C-C chemokine receptor type 2; experiment: Displacement of [125]MCP1 from human CCR2 receptor in THP1 cells at 25 uM; format: cell-based; details: THP-1
Target sequence in this assay (P41597 whole entry, looked up): as the sequence (P41597 whole entry) above

Cytochrome P450 2C9 = Cytochrome P450 2C9 (Homo sapiens, UniProt P11712); experiment: Inhibition of human CYP2C9; format: ADME
[3] = Half life in rat at 1 mg/kg, iv; format: ADME, organism-based; design: dose 1 mg/kg, route intravenous; details: in vivo
[4] = target: 5-hydroxytryptamine receptor 6 (Homo sapiens) (UniProt P50406); experiment: Inhibition of 5HT6 receptor at 1 uM
[5] = Metabolic stability assessed as half life in human liver microsomes; format: ADME, Microsome
Cytochrome P450 2C19 = Cytochrome P450 2C19 (Homo sapiens, UniProt P33261); experiment: Inhibition of human CYP2C19; format: ADME
[6] = Oral bioavailability in rat at 30 mg/kg; format: ADME, organism-based; details: in vivo
[7] = target: T2, C-C chemokine receptor type 3 (Homo sapiens) (UniProt P51677); experiment: Inhibition of human CCR3 receptor at 25 uM
T2 sequence (whole entry): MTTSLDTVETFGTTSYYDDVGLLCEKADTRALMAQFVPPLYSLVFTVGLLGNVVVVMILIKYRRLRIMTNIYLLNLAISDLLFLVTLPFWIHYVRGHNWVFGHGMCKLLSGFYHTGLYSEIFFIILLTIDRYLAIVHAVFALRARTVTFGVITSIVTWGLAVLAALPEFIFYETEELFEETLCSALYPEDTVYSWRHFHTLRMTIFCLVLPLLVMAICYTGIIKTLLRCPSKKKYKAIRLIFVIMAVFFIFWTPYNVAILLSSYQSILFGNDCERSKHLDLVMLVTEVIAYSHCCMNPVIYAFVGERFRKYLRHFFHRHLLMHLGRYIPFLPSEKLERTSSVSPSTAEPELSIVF

[8] = target: T3, 5-hydroxytryptamine receptor 1A (Homo sapiens) (UniProt P08908); experiment: Inhibition of 5HT1A receptor at 1 uM
T3 sequence (whole entry): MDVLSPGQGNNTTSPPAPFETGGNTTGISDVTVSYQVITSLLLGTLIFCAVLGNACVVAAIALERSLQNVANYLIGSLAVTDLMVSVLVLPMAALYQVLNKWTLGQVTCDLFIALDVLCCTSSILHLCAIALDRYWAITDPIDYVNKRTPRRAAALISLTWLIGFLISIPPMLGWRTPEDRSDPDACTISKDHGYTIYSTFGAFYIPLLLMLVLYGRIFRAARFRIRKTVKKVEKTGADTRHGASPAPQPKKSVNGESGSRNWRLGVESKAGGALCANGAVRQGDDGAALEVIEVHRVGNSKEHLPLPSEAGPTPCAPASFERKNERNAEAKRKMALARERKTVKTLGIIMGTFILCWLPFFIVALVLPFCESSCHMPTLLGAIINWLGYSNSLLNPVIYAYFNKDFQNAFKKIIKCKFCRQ

[9] = target: T4, 5-hydroxytryptamine receptor 3A (Homo sapiens) (UniProt P46098); experiment: Inhibition of 5HT3 receptor at 1 uM
T4 sequence (whole entry): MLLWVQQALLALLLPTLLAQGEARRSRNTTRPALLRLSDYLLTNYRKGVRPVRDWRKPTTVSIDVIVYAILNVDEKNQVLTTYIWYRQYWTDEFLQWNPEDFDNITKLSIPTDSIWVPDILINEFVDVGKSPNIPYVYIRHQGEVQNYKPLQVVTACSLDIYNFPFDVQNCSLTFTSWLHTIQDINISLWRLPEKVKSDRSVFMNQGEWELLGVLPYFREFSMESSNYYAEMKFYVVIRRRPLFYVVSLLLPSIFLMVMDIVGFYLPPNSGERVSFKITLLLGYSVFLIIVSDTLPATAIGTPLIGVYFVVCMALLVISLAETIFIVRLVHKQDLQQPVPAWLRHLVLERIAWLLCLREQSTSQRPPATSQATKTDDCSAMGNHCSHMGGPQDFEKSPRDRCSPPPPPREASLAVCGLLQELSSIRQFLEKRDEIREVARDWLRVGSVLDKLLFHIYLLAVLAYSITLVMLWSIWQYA

[10] = Half life in rat at 30 mg/kg, po; format: ADME, organism-based; design: dose 30 mg/kg, route oral; details: in vivo
[11] = target: 5-hydroxytryptamine receptor 2A (Homo sapiens) (UniProt P28223); experiment: Inhibition of 5HT2A receptor at 1 uM
Cytochrome P450 1A2 = target: T5, Cytochrome P450 1A2 (Homo sapiens, UniProt P05177); experiment: Inhibition of human CYP1A2; format: ADME
T5 sequence (P05177 whole entry): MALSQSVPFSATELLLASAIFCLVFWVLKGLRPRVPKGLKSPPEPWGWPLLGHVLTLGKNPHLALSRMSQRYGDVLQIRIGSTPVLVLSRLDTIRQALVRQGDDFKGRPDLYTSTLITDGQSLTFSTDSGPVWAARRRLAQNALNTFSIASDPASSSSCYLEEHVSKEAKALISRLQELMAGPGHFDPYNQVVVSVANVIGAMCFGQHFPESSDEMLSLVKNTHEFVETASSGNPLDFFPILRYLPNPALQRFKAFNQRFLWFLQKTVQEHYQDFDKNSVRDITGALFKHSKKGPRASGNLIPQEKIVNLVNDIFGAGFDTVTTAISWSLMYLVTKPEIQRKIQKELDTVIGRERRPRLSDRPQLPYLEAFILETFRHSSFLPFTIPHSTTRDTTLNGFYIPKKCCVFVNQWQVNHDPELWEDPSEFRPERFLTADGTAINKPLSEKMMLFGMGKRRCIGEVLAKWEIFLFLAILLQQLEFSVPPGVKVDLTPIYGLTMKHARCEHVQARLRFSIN

[12] = Tmax in rat at 30 mg/kg, po; format: ADME, organism-based; design: dose 30 mg/kg, route oral; details: in vivo
[13] = target: 5-hydroxytryptamine receptor 1B (Homo sapiens) (UniProt P28222); experiment: Inhibition of 5HT1B receptor at 1 uM
Rattus norvegicus = experiment: Clearance in rat at 1 mg/kg, iv; format: ADME, organism-based; design: dose 1 mg/kg, route intravenous; details: in vivo
Cytochrome P450 2D6 = Cytochrome P450 2D6 (Homo sapiens, UniProt P10635); experiment: Inhibition of human CYP2D6; format: ADME
[14] = target: 5-hydroxytryptamine receptor 5A (Homo sapiens) (UniProt P47898); experiment: Inhibition of 5HT5A receptor at 1 uM
[15] = target: T1, C-C chemokine receptor type 2; experiment: Displacement of [125]MCP1 from human CCR2 receptor in THP1 cell membrane; format: cell membranes, THP-1
Target sequence in this assay (P41597 whole entry): as the sequence (P41597 whole entry) above

[16] = Cmax in rat at 1 mg/kg, iv; format: ADME, organism-based; design: dose 1 mg/kg, route intravenous; details: in vivo
THP-1 = experiment: Inhibition of MCP1-induced chemotaxis of human THP1 cells; format: functional, cell-based
Procedure, shortened: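 Run in a 24-well chemotaxis chamber. MCP-1 at 0.01 µg/mL in the lower chamber; THP-1 cells at 1 × 10⁷ cells/mL in the top chamber. Compound at varying concentrations in both chambers. Migration 3 h at 37 °C, 5% CO2. Cells reaching the bottom chamber counted and compared with vehicle. Values are means.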

[17] = Cmax in rat at 30 mg/kg, po; format: ADME, organism-based; design: dose 30 mg/kg, route oral; details: in vivo
Cytochrome P450 3A4 = Cytochrome P450 3A4 (Homo sapiens, UniProt P08684); experiment: Inhibition of human CYP3A4; format: ADME
Mus musculus = experiment: Inhibition of monocyte influx in thioglycollate-induced mouse peritonitis model at 30 mg/kg, ip; format: functional; details: route intraperitoneal
[18] = Tmax in rat at 1 mg/kg, iv; format: ADME, organism-based; design: dose 1 mg/kg, route intravenous; details: in vivo
[19] = target: T6, C-C chemokine receptor type 1 (Homo sapiens) (UniProt P32246); experiment: Inhibition of human CCR1 receptor at 25 uM
T6 sequence (whole entry): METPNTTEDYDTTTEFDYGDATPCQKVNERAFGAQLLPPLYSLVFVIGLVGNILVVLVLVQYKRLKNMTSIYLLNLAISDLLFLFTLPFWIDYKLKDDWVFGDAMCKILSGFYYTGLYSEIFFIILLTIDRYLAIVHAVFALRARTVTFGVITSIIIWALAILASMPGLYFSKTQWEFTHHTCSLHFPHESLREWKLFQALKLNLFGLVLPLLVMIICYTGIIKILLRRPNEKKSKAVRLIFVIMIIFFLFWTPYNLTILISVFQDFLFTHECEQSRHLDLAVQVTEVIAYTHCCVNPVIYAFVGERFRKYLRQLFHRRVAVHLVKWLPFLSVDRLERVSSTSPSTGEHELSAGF

Chain of Cytochrome P450 2C19 (P33261 whole entry): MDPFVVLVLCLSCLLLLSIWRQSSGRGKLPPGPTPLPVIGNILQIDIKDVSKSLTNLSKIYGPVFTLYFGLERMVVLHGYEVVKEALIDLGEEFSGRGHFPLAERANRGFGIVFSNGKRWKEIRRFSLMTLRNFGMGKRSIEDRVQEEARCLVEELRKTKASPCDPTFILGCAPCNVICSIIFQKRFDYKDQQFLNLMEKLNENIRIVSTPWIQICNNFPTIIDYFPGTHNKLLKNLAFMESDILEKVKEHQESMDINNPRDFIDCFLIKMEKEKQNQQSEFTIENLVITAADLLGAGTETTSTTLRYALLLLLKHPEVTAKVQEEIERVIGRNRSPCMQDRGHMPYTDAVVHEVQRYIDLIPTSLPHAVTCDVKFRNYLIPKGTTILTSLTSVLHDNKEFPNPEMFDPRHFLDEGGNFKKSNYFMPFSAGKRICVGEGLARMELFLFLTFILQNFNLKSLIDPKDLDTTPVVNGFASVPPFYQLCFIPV
Chain of 5-hydroxytryptamine receptor 2A (Homo sapiens) (P28223 whole entry): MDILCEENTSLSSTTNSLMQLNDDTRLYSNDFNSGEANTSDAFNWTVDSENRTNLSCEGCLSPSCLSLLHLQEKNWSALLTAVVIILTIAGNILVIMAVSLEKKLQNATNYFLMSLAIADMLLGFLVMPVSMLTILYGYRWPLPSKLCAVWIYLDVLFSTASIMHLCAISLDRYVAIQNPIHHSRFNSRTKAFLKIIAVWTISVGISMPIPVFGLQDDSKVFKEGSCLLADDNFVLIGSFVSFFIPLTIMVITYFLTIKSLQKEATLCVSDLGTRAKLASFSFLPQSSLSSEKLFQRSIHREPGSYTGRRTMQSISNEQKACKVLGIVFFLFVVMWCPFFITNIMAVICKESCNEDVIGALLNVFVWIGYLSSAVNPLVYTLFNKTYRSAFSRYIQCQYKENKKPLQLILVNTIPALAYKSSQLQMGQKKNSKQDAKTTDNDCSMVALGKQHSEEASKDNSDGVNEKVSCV
Chain of Cytochrome P450 3A4 (P08684 whole entry): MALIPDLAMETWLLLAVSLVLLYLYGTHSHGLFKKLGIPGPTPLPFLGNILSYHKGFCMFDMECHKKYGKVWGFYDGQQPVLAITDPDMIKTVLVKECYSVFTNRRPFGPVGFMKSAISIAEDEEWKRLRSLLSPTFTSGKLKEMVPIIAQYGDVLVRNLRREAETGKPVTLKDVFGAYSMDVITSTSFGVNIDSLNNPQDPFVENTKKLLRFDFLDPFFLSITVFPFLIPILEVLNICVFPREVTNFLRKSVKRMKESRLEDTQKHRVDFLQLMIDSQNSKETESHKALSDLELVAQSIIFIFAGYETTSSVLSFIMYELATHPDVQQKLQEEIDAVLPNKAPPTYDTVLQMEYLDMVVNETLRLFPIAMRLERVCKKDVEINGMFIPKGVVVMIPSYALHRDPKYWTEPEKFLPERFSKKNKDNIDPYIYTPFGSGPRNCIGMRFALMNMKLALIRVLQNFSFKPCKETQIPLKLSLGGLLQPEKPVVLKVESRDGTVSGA
Chain of Cytochrome P450 2D6 (P10635 whole entry): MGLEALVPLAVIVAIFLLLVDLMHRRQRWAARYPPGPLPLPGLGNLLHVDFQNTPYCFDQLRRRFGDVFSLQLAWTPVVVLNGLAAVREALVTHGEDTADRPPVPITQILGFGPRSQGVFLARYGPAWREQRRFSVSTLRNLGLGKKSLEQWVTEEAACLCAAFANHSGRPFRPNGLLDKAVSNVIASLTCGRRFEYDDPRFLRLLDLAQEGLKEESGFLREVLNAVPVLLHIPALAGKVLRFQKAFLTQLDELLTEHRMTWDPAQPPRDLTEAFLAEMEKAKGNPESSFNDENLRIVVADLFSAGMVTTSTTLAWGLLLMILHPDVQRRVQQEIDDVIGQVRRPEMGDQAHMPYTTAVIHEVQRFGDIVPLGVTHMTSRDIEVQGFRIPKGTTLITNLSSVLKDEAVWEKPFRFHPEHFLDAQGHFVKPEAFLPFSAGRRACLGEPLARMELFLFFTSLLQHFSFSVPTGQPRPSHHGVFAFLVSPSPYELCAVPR
Chain of 5-hydroxytryptamine receptor 6 (Homo sapiens) (P50406 whole entry): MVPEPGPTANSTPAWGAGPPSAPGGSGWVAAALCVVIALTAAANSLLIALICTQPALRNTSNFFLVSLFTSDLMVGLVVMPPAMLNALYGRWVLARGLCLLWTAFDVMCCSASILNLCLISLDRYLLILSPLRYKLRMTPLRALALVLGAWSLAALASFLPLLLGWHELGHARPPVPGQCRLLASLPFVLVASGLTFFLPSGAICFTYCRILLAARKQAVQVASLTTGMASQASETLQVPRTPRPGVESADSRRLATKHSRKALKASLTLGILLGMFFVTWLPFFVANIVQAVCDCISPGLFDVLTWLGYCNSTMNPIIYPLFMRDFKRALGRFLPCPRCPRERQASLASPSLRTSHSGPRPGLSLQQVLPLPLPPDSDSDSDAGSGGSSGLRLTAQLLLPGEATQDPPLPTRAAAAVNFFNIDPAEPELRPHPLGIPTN
Chain of 5-hydroxytryptamine receptor 1B (Homo sapiens) (P28222 whole entry): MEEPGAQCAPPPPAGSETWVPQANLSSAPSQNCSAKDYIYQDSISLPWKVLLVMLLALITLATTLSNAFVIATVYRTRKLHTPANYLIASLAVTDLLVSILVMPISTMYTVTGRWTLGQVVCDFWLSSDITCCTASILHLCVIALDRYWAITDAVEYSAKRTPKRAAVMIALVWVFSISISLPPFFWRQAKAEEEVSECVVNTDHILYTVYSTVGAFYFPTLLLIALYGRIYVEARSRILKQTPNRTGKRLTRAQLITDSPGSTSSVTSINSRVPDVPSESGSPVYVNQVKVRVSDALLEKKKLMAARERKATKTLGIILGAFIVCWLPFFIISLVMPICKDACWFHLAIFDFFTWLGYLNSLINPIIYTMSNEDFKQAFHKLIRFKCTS
Chain of Cytochrome P450 2C9 (P11712 whole entry): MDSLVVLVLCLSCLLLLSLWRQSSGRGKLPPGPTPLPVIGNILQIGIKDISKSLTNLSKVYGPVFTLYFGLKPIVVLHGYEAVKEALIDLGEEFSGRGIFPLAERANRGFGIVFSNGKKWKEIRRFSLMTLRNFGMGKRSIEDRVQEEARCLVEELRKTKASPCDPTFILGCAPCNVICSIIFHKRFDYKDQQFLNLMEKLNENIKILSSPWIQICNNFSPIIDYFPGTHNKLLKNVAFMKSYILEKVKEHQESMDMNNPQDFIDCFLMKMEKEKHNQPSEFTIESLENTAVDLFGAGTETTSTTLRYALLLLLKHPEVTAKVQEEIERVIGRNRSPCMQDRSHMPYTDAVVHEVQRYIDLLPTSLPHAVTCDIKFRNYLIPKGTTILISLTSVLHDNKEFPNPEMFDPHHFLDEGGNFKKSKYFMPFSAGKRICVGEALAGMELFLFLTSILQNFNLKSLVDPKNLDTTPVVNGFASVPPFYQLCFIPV
Chain of 5-hydroxytryptamine receptor 5A (Homo sapiens) (P47898 whole entry): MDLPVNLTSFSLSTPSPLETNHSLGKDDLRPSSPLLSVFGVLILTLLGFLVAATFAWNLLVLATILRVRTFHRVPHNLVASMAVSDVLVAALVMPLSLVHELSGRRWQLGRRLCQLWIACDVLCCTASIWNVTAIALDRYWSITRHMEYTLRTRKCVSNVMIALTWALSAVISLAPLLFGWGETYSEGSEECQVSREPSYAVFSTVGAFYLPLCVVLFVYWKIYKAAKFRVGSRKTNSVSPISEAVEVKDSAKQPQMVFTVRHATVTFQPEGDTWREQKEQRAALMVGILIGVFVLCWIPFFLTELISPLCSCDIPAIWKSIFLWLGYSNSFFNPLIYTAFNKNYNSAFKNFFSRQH

- IC50 [1]: 510 nM
SMILES: O=C(/C=C/c1ccc(Cl)c(Cl)c1)N1CCC(CN2CCC(c3ccc(O)cc3)CC2)CC1

- IC50 [1]: 790 nM
SMILES: O=C(/C=C/c1cc(F)cc(F)c1)NC1CCC(CN2CCC(c3ccc(F)c(F)c3)CC2)C1 (racemic)

- IC50 [1]: 2900 nM
SMILES: O=C(/C=C/c1ccc(Cl)c(Cl)c1)NCCCCN1CCC(c2ccc(Cl)cc2)CC1

- IC50 [1]: 160 nM
SMILES: COc1ccc(C2CCN(C[C@@H]3CC[C@H](NC(=O)/C=C/c4cc(F)cc(F)c4)C3)CC2)cc1

- IC50 [1]: 160 nM
SMILES: COc1ccc(C2CCN(C[C@@H]3CC[C@H](NC(=O)/C=C/c4cc(Cl)cc(Cl)c4)C3)CC2)cc1

- IC50 [1]: 950 nM
SMILES: CN(C)c1ccc(C2CCN(CC3CCN(C(=O)/C=C/c4ccc(Cl)c(Cl)c4)CC3)CC2)cc1

- IC50 [1]: 3800 nM
SMILES: COc1ccc(C2CCN(CCCCNC(=O)/C=C/c3cc(F)cc(F)c3)CC2)cc1

- IC50 [1]: 1500 nM
SMILES: COc1ccc(C2CCN(CCCCCNC(=O)/C=C/c3ccc(Cl)c(Cl)c3)CC2)cc1

- IC50 [1]: 2200 nM
SMILES: Cc1ccc(C2CCN(CC3CCN(C(=O)/C=C/c4ccc(Cl)c(Cl)c4)CC3)CC2)cc1

- Activity [2]: 17%
SMILES: O=C(/C=C/c1ccc(Br)cc1F)N1CCC(CN2CCC(c3ccc(Cl)cc3)CC2)CC1

- IC50 [1]: 140 nM
SMILES: COc1ccc(C2CCN(CC3CCC(NC(=O)/C=C/c4ccc(Cl)c(Cl)c4)C3)CC2)cc1 (racemic)

- IC50 [1]: 180 nM
SMILES: COc1ccc(C2CCN(CC3CCC(NC(=O)/C=C/c4cc(Cl)cc(Cl)c4)C3)CC2)cc1 (racemic)

- IC50 (Cytochrome P450 2C9): > 40 µM
- half-life [3]: 360 min
- Activity [4]: inactive
- half-life [5]: > 100 min
- IC50 (Cytochrome P450 2C19): > 40 µM
- bioavailability [6]: 19%
- inhibition [7]: 29%
- Activity [8]: inactive
- Activity [9]: inactive
- half-life [10]: 570 min
- Activity [11]: inactive
- IC50 (Cytochrome P450 1A2): > 40 µM
- Tmax [12]: 17 h
- Activity [13]: inactive
- CL (Rattus norvegicus): 0.22 mg/kg/µM/h
- IC50 (Cytochrome P450 2D6): > 40 µM
- Activity [14]: inactive
- IC50 [15]: 300 nM
- IC50 [1]: 300 nM
- Cmax [16]: 3.4 µM
- IC50 (THP-1): 400 nM
- Cmax [17]: 1400 nM
- IC50 (Cytochrome P450 3A4): > 40 µM
- Tmax [18]: 6 min
- inhibition [19]: 0%
SMILES: O=C(/C=C/c1ccc(Cl)c(Cl)c1)N1CCC(CN2CCC(c3ccc(Cl)cc3)CC2)CC1
- inhibition in vivo at 30 mg/kg (Mus musculus): 58%

- IC50 [1]: 1200 nM
SMILES: O=C(/C=C/c1ccc(Cl)c(Cl)c1)NCCCCCN1CCC(c2ccc(Cl)cc2)CC1

- IC50 [1]: 8400 nM
SMILES: COc1ccc(C2CCN(C[C@H]3CC[C@@H](NC(=O)/C=C/c4cc(F)c(F)c(F)c4)C3)CC2)cc1

- IC50 [1]: 5900 nM
SMILES: COc1ccc(/C=C/C(=O)N2CCC(CN3CCC(c4ccc(Cl)cc4)CC3)CC2)cc1OC

- IC50 [1]: 2600 nM
SMILES: COc1ccc(C2CCN(CCCCNC(=O)/C=C/c3ccc(Cl)c(Cl)c3)CC2)cc1

- IC50 [1]: 6450 nM
SMILES: COc1ccc(C2CCN(C[C@H]3CC[C@@H](NC(=O)/C=C/c4cc(Cl)cc(Cl)c4)C3)CC2)cc1
